Screening data: PubChem BioAssay, Sanford-Burnham Center for Chemical Genomics
mIAP inh – mouse IAP inhibition | purified mouse IAP, CDP-Star luminescence, 30 min | 330,000 compounds, 0.2% hits | inhibition, % at 10 µM | AID 2806;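 active = inhibition of at least 40% at 10 µM in the primary screen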;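 also: plate controls were DMSO with enzyme for no effect and no enzyme wells for full effect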
mIAP activ – increases mouse intestinal alkaline phosphatase activity; muIAP, CDP-Star luminescence, 30 min; hits give high values; 1 = vehicle-only enzyme signal, 0 = enzyme-free wells; activation factor at 10 µM; 330,000 compounds, 0.24% hits;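 active = activation factor of at least 2 at 20 µM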
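also added = chemiluminescent substrate CDP-Star | test system = mouse IAP enzyme | signal = chemiluminescence readout | compound = DMSO-dissolved test compounds | incubation = 30 min at room temperature | benchmarks = DMSO wells, no-enzyme wells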
bIAP inhibitor – intestinal alkaline phosphatase (bovine) inhibition. inhibition, % at 20 µM. AID 1019. 190,000 tested, under 10 active. purified bovine IAP, CDP-star luminescence, 30 min;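 active = over 50% inhibition of intestinal alkaline phosphatase at 20 µM in the single-dose screen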
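System: Purified bovine intestinal alkaline phosphatase (IAP) enzyme | Input: IAP diluted 1/65,000,000 in the well | Also added: CDP-star chemiluminescent phosphatase substrate, 30 µM final | Dosing: 20 µM single dose | Times: Enzyme reaction for 30 min at room temperature | Detection: Luminescence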
hIAP act – increases human intestinal alkaline phosphatase activity | 330,000 compounds, 0.16% hits | AID 2524 | P09923 | activation factor at 10 µM | purified human IAP, CDP-Star luminescence, 30 min; hits give high values; 1 = vehicle-only enzyme, 0 = enzyme-free background;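 active = activation factor of the enzyme at least 2-fold when tested at 20 µM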
Target sequence (P09923 whole entry, looked up): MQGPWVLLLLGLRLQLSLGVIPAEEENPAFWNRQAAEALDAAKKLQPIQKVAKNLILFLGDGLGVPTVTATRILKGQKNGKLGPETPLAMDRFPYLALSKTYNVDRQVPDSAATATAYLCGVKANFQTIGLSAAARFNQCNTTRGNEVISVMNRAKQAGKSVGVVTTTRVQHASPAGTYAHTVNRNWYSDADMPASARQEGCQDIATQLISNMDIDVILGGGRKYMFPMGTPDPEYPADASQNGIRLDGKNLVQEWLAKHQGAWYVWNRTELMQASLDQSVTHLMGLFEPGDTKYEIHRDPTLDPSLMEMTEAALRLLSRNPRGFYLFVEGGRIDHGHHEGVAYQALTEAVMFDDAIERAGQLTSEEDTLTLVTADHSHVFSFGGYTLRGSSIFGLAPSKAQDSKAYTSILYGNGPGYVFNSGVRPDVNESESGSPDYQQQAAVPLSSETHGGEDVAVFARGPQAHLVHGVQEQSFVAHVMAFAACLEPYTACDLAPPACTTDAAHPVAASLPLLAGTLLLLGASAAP
hIAP block – blocks human intestinal alkaline phosphatase. P09923. purified IAP, CDP-Star luminescence, 30 min. inhibition, % at 10 µM. 330,000 compounds, 0.12% hits;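 active = inhibition reaching a set limit with compound at 10 µM in the primary screen, cut at about 35% in these data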;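 also: plate controls were DMSO wells with enzyme for no effect and no-enzyme buffer wells for full effect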
bIAP activator – increases bovine intestinal alkaline phosphatase activity | purified bovine IAP, CDP-star luminescence, 30 min; hits give high values; fold of DMSO-control signal, blank-subtracted | activation factor at 20 µM | 200,000 compounds, 0.17% hits;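 active = activation factor of 2 or more at 20 µM, a signal rise over negative controls twice the positive control's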
mIAP inh confirm – mouse IAP inhibition confirmation. AID 434971. inhibition, % at 10 µM. 11,000 compounds, 4.7% hits. purified mouse IAP, CDP-Star luminescence, 30 min. shares compounds with mIAP inh;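 active = inhibition of at least 40% at 10 µM in either of the two replicates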;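 also: plate controls were DMSO wells with enzyme for no effect and buffer wells lacking enzyme for full effect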
Starred values were filed as active, the others as inactive; x = no result given. Most compounds without a hit are left out; they make up all but 0.72% or so of the library.

SMILES | mIAP inh | mIAP activ | bIAP inhibitor | hIAP act | hIAP block | bIAP activator | mIAP inh confirm
Cc1cc(C)cc(C(=O)N(NC(=O)Nc2ccc(Cl)cc2)C(C)(C)C)c1 | -335 | 4.3* | -3 | 1.3 | -30 | 1 | -322
CN(C)CCCNC(=O)C[C@H]1C[C@H](C(=O)N2CCCCC2)[C@@]2(C)c3[nH]c4cc(CCC(=O)N(C)C)ccc4c3CCN2C1=O | -6 | 1.2 | x | x | x | x | x
CC(C)CC(C(=O)Nc1oc(-c2ccco2)c(-c2ccco2)c1C#N)N1C(=O)c2ccccc2C1=O (configuration not stated) | 45* | 0.55 | -2 | 1.1 | -11 | 1 | 48*
N#C/C(=C\c1ccc(OCc2cccc(C(=O)O)c2)cc1)C(=O)NCc1ccco1 | -5 | 1 | x | 0.98 | 2 | x | x
Cc1nc2ccccc2c(=O)n1/N=C/c1ccc(O)c(O)c1O | 57* | 0.43 | x | 0.99 | 1 | x | 81*
C[C@H](CO)N1C[C@H](C)[C@@H](CN(C)C(=O)Nc2ccccc2)Oc2ccc(NC(=O)Nc3ccc4c(c3)OCO4)cc2C1=O | -202 | 3* | x | 1 | -1 | x | -117
Cc1ccc(Cl)c2c1=NC(=O)C=2c1[nH]c(=S)[nH]c1O | 46* | 0.54 | x | 0.76 | 24 | 0.1 | 52*
COc1ccc(C(=O)NCCCn2nc(C)cc2C)cc1S(=O)(=O)N1CCOCC1 | -1 | 1 | x | 1 | -2 | x | x
O=C(Nc1nc(-c2ccco2)c(-c2ccco2)s1)c1ccc(F)cc1F | 51* | 0.49 | x | 0.92 | 8 | x | 60*
O=C1/C(=C/c2ccco2)SC(=S)N1C1CCS(=O)(=O)C1 (configuration not stated) | 67* | 0.33 | -22 | 1.3 | -31 | 1.2 | 71*
c1coc(CSSCc2ccco2)c1 | 71* | 0.29 | x | 1 | -2 | x | 75*
OC[C@@H]1[C@@H](c2ccccc2)C(c2cccc(Cl)c2)=NN1c1ccccc1 | -151 | 2.5* | x | x | x | x | -128
Nc1nnc(CC(=O)N/N=C/c2cc([N+](=O)[O-])cc(Br)c2O)s1 | 48* | 0.53 | -19 | 1.1 | -9 | 1.2 | 46*
Cc1ccc(C(=O)Nc2nnc(CC(=O)N/N=C/c3ccc(O)c(O)c3)s2)cc1 | 58* | 0.42 | x | 0.84 | 16 | x | 79*
CCOc1ccc(-c2n[nH]c(C)c2Oc2ccccc2OC)c(O)c1 | -12 | 1.1 | -58 | 0.96 | 4 | 1.6 | x
CCOc1ccccc1CNS(=O)(=O)c1cnc[nH]1 | 12 | 0.88 | x | 1.3 | -28 | x | x
CC1CN(C(=O)CCC(=O)NCc2ccccc2)c2ccccc2S1 (configuration not stated) | 2 | 0.98 | x | 0.79 | 21 | x | x
Cc1nc2ccccn2c1C(=O)NNC(=S)Nc1ccc(Cl)cc1 | 13 | 0.87 | 4 | 0.93 | 7 | 1 | x
Cc1cccc(C(=O)c2cn[nH]c2-c2ccc(C)cc2O)c1 | -8 | 1.1 | x | 1.1 | -7 | x | x
COc1ccc(NC(=O)CN(C)C(=O)CN2C(=O)NC3(CCCC3)C2=O)cc1 | -6 | 1.1 | x | 0.9 | 10 | x | x
CC(C)n1cc(CN2CCC(n3nccc3NC(=O)C3CCCC3)CC2)cn1 | -2 | 1 | x | 0.94 | 6 | x | x
C=CCN=c1scc(-c2ccco2)n1/N=C/c1ccc(O)c(O)c1O | 59* | 0.41 | x | 0.92 | 8 | x | 68*
CC(C)=CCc1c(O)c(CC=C(C)C)c2c(c1O)-c1cc(O)c(O)cc1CC2 | 62* | 0.38 | x | 1 | 0 | x | 60*
O=C(CSc1nnc(-c2ccco2)c(-c2ccco2)n1)Nc1ccccc1 | 45* | 0.55 | 13 | 0.9 | 10 | 0.9 | 54*
CNC[C@@H]1Oc2ccc(NC(=O)Nc3cccc4ccccc34)cc2C(=O)N([C@@H](C)CO)C[C@@H]1C | -325 | 4.3* | x | 1 | -2 | x | -143
SMILES | mIAP inh | mIAP activ | bIAP inhibitor | hIAP act | hIAP block | bIAP activator | mIAP inh confirm
Cc1ccc(N2CSC3=C(C#N)C(c4cccs4)CC(=O)N3C2)cc1 (configuration not stated) | 46* | 0.54 | 17 | 1.1 | -14 | 0.8 | 46*
O=c1cc(-c2ccc(O)cc2)oc2cc(O)c(C3OC(CO)C(O)C(O)C3O)c(O)c12 (configuration not stated) | 50* | 0.49 | 11 | 1 | 0 | 0.9 | 47*
CC1=NN(c2ccccc2)C(=O)/C1=C/N(C)C | -6 | 1.1 | x | 0.93 | 7 | x | x
N#CC(C#N)=C(N)/C(C#N)=C/c1cc(O)c(O)c(O)c1 | 70* | 0.29 | x | 0.97 | 3 | x | 66*
Cc1ccc(/C=C2/SC(=O)NC2=S)o1 | 45* | 0.55 | 24 | 1.1 | -8 | 0.8 | 63*
CSc1cccc(NC(=O)Nc2ccc(Cl)cc2)c1 | -148 | 2.5* | 6 | 0.94 | 6 | 0.9 | -106
Cc1cccc(NC(=O)NC2CCCc3ccccc32)c1 (configuration not stated) | -168 | 2.7* | x | 0.93 | 7 | x | -236
O=C(NNc1c2ccccc2nc2ccccc12)c1ccccc1O | 17 | 0.83 | -2 | 0.88 | 12 | 1 | x
O=C(Nc1ccccc1)Nc1csc2ccccc12 | -223 | 3.2* | x | 1 | -4 | x | -108
CC(=O)C1=C(C)Nc2ncnn2C1c1ccc(Cl)cc1 (configuration not stated) | 9 | 0.91 | 14 | 0.87 | 13 | 0.9 | x
Cn1c(CCN2CCCCC2)nc2cc(NC(=O)COc3ccc([N+](=O)[O-])cc3)ccc21 | 10 | 0.9 | x | 1.1 | -12 | x | x
CCOC(=O)c1[nH]cnc1C(=O)Nc1ccccc1OC | -8 | 1.1 | -15 | 1.3 | -33 | 1.1 | x
Cn1cc(C(=O)Nc2ccc(Cl)cc2)c(C(F)(F)F)n1 | 5 | 0.95 | 12 | 1 | 0 | 0.9 | x
O=C(COC(=O)c1ccc(S(=O)(=O)NCc2ccco2)cc1)Nc1ccccc1 | 0 | 1 | x | 1 | -4 | x | x
CC(C)CC(C(=O)Nc1cccc(O)c1)N1C(=O)c2ccccc2C1=O (configuration not stated) | 6 | 0.94 | x | 0.94 | 6 | x | x
CC(=O)Nc1ccc(S(=O)(=O)/N=C2/NC(=O)/C(=C\c3ccco3)S2)cc1 | 46* | 0.54 | -18 | 0.95 | 5 | 1.2 | 49*
Cc1cnc(C(=O)OC(C)C(=O)c2c(C)[nH]c3ccccc23)cn1 (configuration not stated) | 9 | 0.91 | x | 0.98 | 2 | x | x
Cc1ccc2[nH]c3c(NCc4ccccc4)ncnc3c2c1 | -204 | 3* | x | 1.5 | -51 | x | -149
CCN(C(=O)C(C)N1C(=O)/C(=C/c2ccco2)SC1=S)C1CCS(=O)(=O)C1 (configuration not stated) | 51* | 0.49 | x | 1 | 0 | x | 70*
COc1ccc(C2=NS(=O)(=O)N(C)C(C(=O)Nc3ccc(C(C)=O)cc3)=C2)cc1OC | 5 | 0.95 | x | 1 | 0 | x | x
CC1CCCC(C)N1CCCNC(=O)C(=O)Nc1ccc2nc3n(c(=O)c2c1)CCCCC3 (configuration not stated) | -6 | 1.1 | x | 1.2 | -17 | x | x
